B2: LynD heterocyclase (cyclodehydratase), full length (enzyme, Lyngbya sp. PCC 8106)
chain: MQSTPLLQIQPHFHVEVIEPKQVYLLGEQANHALTGQLYCQILPLLNGQYTLEQIVEKLDGEVPPEYIDYVLERLAEKGYLTEAAPELSSEVAAFWSELGIAPPVAAEALRQPVTLTPVGNISEVTVAALTTALRDIGISVQTPTEAGSPTALNVVLTDDYLQPELAKINKQALESQQTWLLVKPVGSVLWLGPVFVPGKTGCWDCLAHRLRGNREVEASVLRQKQAQQQRNGQSGSVIGCLPTARATLPSTLQTGLQFAATEIAKWIVKYHVNATAPGTVFFPTLDGKIITLNHSILDLKSHILIKRSQCPTCGDPKILQHRGFEPLKLESRPKQFTSDGGHRGTTPEQTVQKYQHLISPVTGVVTELVRITDPANPLVHTYRAGHSFGSATSLRGLRNTLKHKSSGKGKTDSQSKASGLCEAVERYSGIFQGDEPRKRATLAELGDLAIHPEQCLCFSDGQYANRETLNEQATVAHDWIPQRFDASQAIEWTPVWSLTEQTHKYLPTALCYYHYPLPPEHRFARGDSNGNAAGNTLEEAILQGFMELVERDGVALWWYNRLRRPAVDLGSFNEPYFVQLQQFYRENDRDLWVLDLTADLGIPAFAGVSNRKTGSSERLILGFGAHLDPTIAILRAVTEVNQIGLELDKVPDENLKSDATDWLITEKLADHPYLLPDTTQPLKTAQDYPKRWSDDIYTDVMTCVNIAQQAGLETLVIDQTRPDIGLNVVKVTVPGMRHFWSRFGEGRLYDVPVKLGWLDEPLTEAQMNPTPMPF

For one series, the system named is LynD. Put plainly: Heterocyclization reaction with LynD, MS. It is filed as biochemical, Lyngbya sp. PCC 8106. The following applies: LynD wild type; 100 μM PatE′ or variant, 5 μM enzyme, 150 mM NaCl, 10 mM HEPES pH 7.4, 1 mM TCEP, 5 mM ATP, 5 mM MgCl2, 16 h, 37 °C; ESI or MALDI MS. The procedure, abridged:
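Codon-optimized full-length LynD, with a TEV-cleaved His6-tag, is purified from E. coli BL21 (DE3) by Ni, monoQ and size-exclusion steps. PatE′ (C-terminal His6) comes from inclusion bodies, purified in 8 M urea, then DTT-treated and gel-filtered. 100 μM substrate is reacted with 5 μM enzyme and 5 mM ATP/MgCl2 in HEPES pH 7.4 for 16 h at 37 °C. Heterocycle number is read by ESI or MALDI MS.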

In a further series the test system is LynD Fusion. Put plainly: Heterocyclization reaction with LynD fusion, MS. The settings on record: LynD Fusion; 100 μM PatE′, 5 μM enzyme, pH 7.4, 5 mM ATP, 5 mM MgCl2, 16 h, 37 °C; ESI or MALDI MS. The format is biochemical, Lyngbya sp. PCC 8106. The procedure, abridged: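 Enzyme is LynD carrying PatE leader residues 21-38 plus an 11-residue linker at its N-terminus, expressed in E. coli BL21 (DE3) with the His6-tag removed by TEV. Product is read by ESI/MALDI MS or LC-MS […].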

The series “SEC” deals with the molecule itself. Put plainly: SEC. In general terms: SEC sorts molecules by how far they enter the pores of the column.
The target of the next series is T1, LynD R399E (Lyngbya sp. PCC 8106, R399E).
T1 chain: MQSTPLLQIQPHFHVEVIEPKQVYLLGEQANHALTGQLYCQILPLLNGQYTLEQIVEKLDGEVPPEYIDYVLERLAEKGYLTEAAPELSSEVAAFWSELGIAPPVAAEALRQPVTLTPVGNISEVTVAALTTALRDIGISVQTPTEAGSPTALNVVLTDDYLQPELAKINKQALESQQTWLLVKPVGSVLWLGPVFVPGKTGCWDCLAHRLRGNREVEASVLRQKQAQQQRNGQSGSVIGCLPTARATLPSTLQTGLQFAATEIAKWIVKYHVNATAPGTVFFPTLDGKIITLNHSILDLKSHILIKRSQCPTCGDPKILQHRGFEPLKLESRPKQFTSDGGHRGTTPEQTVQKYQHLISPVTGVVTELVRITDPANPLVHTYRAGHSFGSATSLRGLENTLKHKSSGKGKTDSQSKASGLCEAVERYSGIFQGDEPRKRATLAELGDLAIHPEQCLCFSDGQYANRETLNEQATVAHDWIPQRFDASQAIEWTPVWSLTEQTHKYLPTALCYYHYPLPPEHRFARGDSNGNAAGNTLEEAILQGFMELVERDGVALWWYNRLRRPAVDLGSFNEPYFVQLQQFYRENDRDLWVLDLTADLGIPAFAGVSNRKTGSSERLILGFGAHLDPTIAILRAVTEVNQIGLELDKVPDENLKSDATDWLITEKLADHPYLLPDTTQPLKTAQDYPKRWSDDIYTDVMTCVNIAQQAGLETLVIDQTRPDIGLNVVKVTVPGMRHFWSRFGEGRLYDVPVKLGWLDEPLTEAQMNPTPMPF
The series is described as follows: ITC. For orientation: Isothermal titration calorimetry measures the heat released or taken up as one component is titrated into another.

Series [1] has as its target B2. The series is described as follows: ITC.
For the next series, the target named is T2, LynD Y67D (Lyngbya sp. PCC 8106, Y67D).
T2 chain: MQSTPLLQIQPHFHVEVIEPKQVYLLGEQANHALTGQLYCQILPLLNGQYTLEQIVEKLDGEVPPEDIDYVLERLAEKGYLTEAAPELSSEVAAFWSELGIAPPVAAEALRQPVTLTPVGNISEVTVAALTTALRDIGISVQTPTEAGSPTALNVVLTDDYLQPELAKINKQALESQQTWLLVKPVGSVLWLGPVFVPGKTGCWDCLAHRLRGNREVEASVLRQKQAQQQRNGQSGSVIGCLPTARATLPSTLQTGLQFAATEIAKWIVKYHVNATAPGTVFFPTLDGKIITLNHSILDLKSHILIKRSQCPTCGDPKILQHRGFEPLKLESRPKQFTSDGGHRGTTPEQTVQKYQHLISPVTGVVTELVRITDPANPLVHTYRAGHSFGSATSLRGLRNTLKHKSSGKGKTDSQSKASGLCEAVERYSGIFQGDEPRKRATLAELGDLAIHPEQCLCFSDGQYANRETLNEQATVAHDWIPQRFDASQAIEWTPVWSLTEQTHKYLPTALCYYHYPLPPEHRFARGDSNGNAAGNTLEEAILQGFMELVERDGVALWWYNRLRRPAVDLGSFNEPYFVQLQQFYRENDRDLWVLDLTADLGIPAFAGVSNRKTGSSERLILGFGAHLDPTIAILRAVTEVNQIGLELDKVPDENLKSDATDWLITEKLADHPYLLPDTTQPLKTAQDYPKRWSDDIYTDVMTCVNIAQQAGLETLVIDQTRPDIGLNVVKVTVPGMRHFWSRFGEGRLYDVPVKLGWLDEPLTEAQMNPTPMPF
The series is described as follows: ITC.

In series [2] the target is B2. Put plainly: crystal structure.

Ends that are not written are not given here.

Turning to “PatE′ L26R (MDKKNILPQQGQPVIRLTAGQLSSQRAELSEEALGDAGLEASKITACITFCAYDGELE; not fully specified (C-terminus); cysteine pairing not given here)”, in the series on LynD, the No. of heterocycles is 2.

Take “PatE′ E32R (MDKKNILPQQGQPVIRLTAGQLSSQLAELSERALGDAGLEASKITACITFCAYDGELE; not fully specified (C-terminus); cysteine pairing not given here)”: the No. of heterocycles with LynD turned out to be 2.

In the case of “MDKKNILPQQGQPVIRLTAGQLSSQLAELSEEALGDAGLEASKITACITFCAYDGELEHHH HHH [PatE′]”, the No. of heterocycles in the series on LynD Fusion and in the series on LynD was 2 in each case.

B1: LynD fusion protein (PatE leader residues 21-38 and an eleven residue linker on the N-terminus of LynD) (enzyme)
chain: QLSSQLAELSEEALGDAGAGAGAGAGAGAMQSTPLLQIQPHFHVEVIEPKQVYLLGEQANHALTGQLYCQILPLLNGQYTLEQIVEKLDGEVPPEYIDYVLERLAEKGYLTEAAPELSSEVAAFWSELGIAPPVAAEALRQPVTLTPVGNISEVTVAALTTALRDIGISVQTPTEAGSPTALNVVLTDDYLQPELAKINKQALESQQTWLLVKPVGSVLWLGPVFVPGKTGCWDCLAHRLRGNREVEASVLRQKQAQQQRNGQSGSVIGCLPTARATLPSTLQTGLQFAATEIAKWIVKYHVNATAPGTVFFPTLDGKIITLNHSILDLKSHILIKRSQCPTCGDPKILQHRGFEPLKLESRPKQFTSDGGHRGTTPEQTVQKYQHLISPVTGVVTELVRITDPANPLVHTYRAGHSFGSATSLRGLRNTLKHKSSGKGKTDSQSKASGLCEAVERYSGIFQGDEPRKRATLAELGDLAIHPEQCLCFSDGQYANRETLNEQATVAHDWIPQRFDASQAIEWTPVWSLTEQTHKYLPTALCYYHYPLPPEHRFARGDSNGNAAGNTLEEAILQGFMELVERDGVALWWYNRLRRPAVDLGSFNEPYFVQLQQFYRENDRDLWVLDLTADLGIPAFAGVSNRKTGSSERLILGFGAHLDPTIAILRAVTEVNQIGLELDKVPDENLKSDATDWLITEKLADHPYLLPDTTQPLKTAQDYPKRWSDDIYTDVMTCVNIAQQAGLETLVIDQTRPDIGLNVVKVTVPGMRHFWSRFGEGRLYDVPVKLGWLDEPLTEAQMNPTPMPF
Turning to B1, in “SEC”, the stoichiometry N (as a rule, a count of units in the complex or per binding partner) turned out to be 2.

On to B2, for which the “stoichiometry N” value in “SEC” is 2.

B3: PatE′ (modified PatE precursor peptide with full leader and a single core peptide ITACITFC) (peptide)
chain: MDKKNILPQQGQPVIRLTAGQLSSQLAELSEEALGDAGLEASKITACITFCAYDGELE
For the molecule B3, the Kd (as a rule, the free concentration of one partner at which half of the binding sites on the other are occupied at equilibrium, for simple one-to-one binding) came out at 10.7 µM with LynD R399E, 1.49 µM in series [1] and 12.9 µM with LynD Y67D.

B4: PatE′ E32R (peptide)
chain: MDKKNILPQQGQPVIRLTAGQLSSQLAELSERALGDAGLEASKITACITFCAYDGELE
For the molecule B4, the Kd with LynD R399E is 8.55 µM; in series [1] it was 18.4 µM.

B5: PatE′ L26R (peptide)
chain: MDKKNILPQQGQPVIRLTAGQLSSQRAELSEEALGDAGLEASKITACITFCAYDGELE
In turn, B5 yielded a Kd with LynD Y67D of 15.2 µM.

B6: PatE′ C51A (peptide)
chain: MDKKNILPQQGQPVIRLTAGQLSSQLAELSEEALGDAGLEASKITACITFAAYDGELE
For the molecule B6, the binding result in series [2] is on record as “binds”.
